# Cneo AK release – Cryptococcus neoformans cell lysis inducers, primary screen, AK release luminescence, single concentration; lysis activity, % at 15 µM; 360,000 compounds, 0.2% hits; C. neoformans lysis, adenylate kinase release luminescence, 4 h; normalised: neutral wells 0, clomiphene wells 100; AID 651654, 2012;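 active = mean lysis activity across replicates of at least 80%, whatever share of replicates individually reach that level; inactive = mean lysis activity below 80%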
#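 Test system: log-phase Cryptococcus neoformans yeast cells; Quantity: yeast cell density of 5 × 10^6 cells/mL; Buffer or medium: YPD; Doses: single compound concentration per well; Timing: 4 h at 37 °C static, read 1 h later; Measured by: AK luminescence; Read-out basis: lysis from increased AK signal; Control set: Clomiphene as positive control.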
# FN deposit inh – inhibitors of fibronectin matrix deposition, primary screen, AH1F cells, Alexa488-fibronectin fluorescence, plate reader; AH1F fibroblasts, overnight; inhibition, % at 12.6 µM; 350,000 compounds, 0.086% hits;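 active = mean inhibition across replicates of 30% or more, regardless of how many single replicates reach that level; inconclusive = mean under 30% yet at least half of replicates reach 30%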;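 also: positive control wells lacked labelled fibronectin entirely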
#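 Material – AH1F fibroblast monolayer, labelled fibronectin deposition · Reagent – labelled fibronectin 24 nM · Timing – 1 h adhesion, overnight exposure · Measured by – fluorescence at 485 nm excitation, 525 nm emission · Read-out – inhibition of fibronectin deposition signal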
# Xi reactivation – activators of inactive X chromosome reactivation, primary screen, imaging, XiGFP fibroblasts, GFP high-content imaging, set 2. XiGFP mouse fibroblasts, % GFP-positive cells imaging, 3 d; cells co-treated with 5-aza-dC sensitizer; scaled so ellipticine positive control = 100%. activation, % at 7.58 µM. 360,000 compounds, 0.055% hits. AID 743238, 2013;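 active = mean normalized replicate activation at least 10% and every replicate at or above 10%; inconclusive = only one of the two criteria met; inactive = mean below 10% and not all replicates reach 10%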;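 also: 0% = median of on-plate neutral control wells and 100% = ellipticine 6 µM median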
#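 Material: XiGFP fibroblasts, SV40-immortalized. Buffer or medium: DMEM plus 5-aza-dC sensitizer. Compound: single concentration per compound, delivered by pin transfer. Times: 3 days compound exposure. Controls: ellipticine 6 µM.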
# DENV2 CPE rescue – inhibitors of DENV2 cytopathic effect, primary screen, cell-based, plate reader, single concentration; DENV2-infected cells, cytopathic effect rescue; CPE inhibition, % at 9.99 µM; 350,000 compounds, 1.7% hits; AID 651640, 2012; in the data active = CPE inhibition above about 20%, passing the limit was not always enough; inconclusive = no clear call, values can overlap the other calls; tested in BHK-21 cells;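 also: 0% = median of neutral control wells and 100% = median of positive control wells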
# CFTR F508del cor – F508del CFTR correction, initial screen, CFBE line, single point | CFBE cells, YFP halide quenching; stimulated with forskolin plus potentiator P3; % fluorescence drop versus neutral controls | activity (quench increase), % at 7.58 µM | 350,000 compounds, 0.36% hits | AID 720511, 2013;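 active = mean added fluorescence quench of at least 8% versus neutral control, with both replicates also reaching 8%; inconclusive = only one of the mean or replicate conditions met; inactive = mean below 8% and not both replicates reaching 8%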;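 also: cells transiently co-express mutant CFTR-F508del with the halide-sensitive YFP; corrector assay measuring rescue of mutant channel to the surface after 24 h compound exposure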
# PGC1a acetyl inh – inhibitors of PGC1a acetylation signal, primary screen, cell-based, U2OS, AlphaScreen, inhibitor mode; inhibition, % at 15.6 µM; AID 651687, 2012; AlphaScreen anti-acetyl-lysine; with virally co-expressed GCN5 acetyltransferase; 350,000 compounds, 0.17% hits;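 active = every replicate shows inhibition of at least 40%; inconclusive = mean inhibition at least 40% but some replicate below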;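 also: 0% = neutral control wells and 100% = positive control wells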
# * = called active by the depositor; ? = inconclusive; . = no result given; ! = a repeat was not active. Sampled rows, rich in hits. Any-hit rate of the full collection: about 1.9%.
SMILES,Cneo AK release,FN deposit inh,Xi reactivation,DENV2 CPE rescue,CFTR F508del cor,PGC1a acetyl inh
CCCNC(=O)N1C[C@H](C)[C@H](OC)CN(C)C(=O)c2cc(NS(C)(=O)=O)ccc2OC[C@@H]1C,-4,5,0,-9,2,-27
O=C(NC1CCCC1)N[C@H]1C=C[C@@H](CC(=O)N2CCOCC2)O[C@@H]1CO,1,-2,0,36*,1,-5
COc1ccc(S(=O)(=O)Nc2ccc3c(c2)C(=O)N([C@H](C)CO)C[C@H](C)[C@H](CN(C)Cc2ccc4c(c2)OCO4)OCCCC[C@H](C)O3)cc1,4,8,0,59*,-1,-16
CCn1c(N)nc2c1c(=O)n(C)c(=O)n2C,-1,-2,0,5,-2,-5
CCOC(=O)Cn1c(=O)oc2cc(S(=O)(=O)NC3CCCc4ccccc43)ccc21 (stereo not drawn),5,-1,0,27*,-1,2
CCCNC(=O)N(C)C[C@@H]1Oc2ncc(-c3cccc(C#N)c3)cc2C(=O)N([C@H](C)CO)C[C@@H]1C,0,.,0,0,-3,6
CO[C@H]1CN(C)C(=O)c2ccc(NC(=O)c3ccccc3)cc2OC[C@H](C)NC[C@@H]1C,.,-7,1,39*,-1,-1
CC(C)NC(=O)Nc1ccc2c(c1)C(=O)N([C@@H](C)CO)C[C@H](C)[C@H](CN(C)C(=O)CCC(F)(F)F)OCCCC[C@H](C)O2,2,1,0,?,-1,2
CN1[C@@H]2Cn3c(ccc(C4=CCCC4)c3=O)[C@H]1[C@@H](C(=O)N1CCCCC1)[C@@H]2CO,22,.,0,110*,.,.
CCN(CC(=O)Nc1cc(Cl)ccc1-n1cncn1)Cc1nc2ccccc2c(=O)[nH]1,0,6,0,31*,14*,6
O=C(CN1CCN(Cc2ccccc2)CC1)NNC(=O)c1ccccc1,-1,-2,0,26*,-1,12
C[C@H]1CN([C@@H](C)CO)C(=O)Cc2cc(NC(=O)CCCCCC(=O)Nc3ccccc3N)ccc2O[C@@H]1CN(C)S(=O)(=O)c1ccccc1,13,.,0,79*,-1,-10
CN1CCN(C(=O)C[C@@H]2CC[C@H]3[C@H](COc4ccc(NC(=O)C5CCCC5)cc4C(=O)N3C)O2)CC1,.,0,0,25*,2,.
C[n+]1cc2c3c(ccc2c2ccc4cc5c(cc4c21)OCO5)OCO3,.,52*,0,0,0,.
CCCC(=O)Nc1ccc2c(c1)OC[C@@H](C)N(Cc1cncnc1)C[C@@H](C)[C@@H](OC)CN(C)C2=O,94*,-10,0,-3,2,-5
O=C(C[C@H]1CC[C@H](NC(=O)c2ccc3c(c2)OCO3)[C@@H](CO)O1)NCc1ccc(F)cc1,-8,.,0,9,1,11
COC(=O)c1cn(C(=O)c2cc(OC)c(OC)c(OC)c2)c2ccccc12,-1,-2,0,4,-2,-3
C[C@@H]1CN([C@@H](C)CO)C(=O)c2cc(NC(=O)Nc3cccc4ccccc34)ccc2O[C@@H]1CN(C)C(=O)Nc1ccc(C(F)(F)F)cc1,-7,.,0,4,0,-5
NS(=O)(=O)c1cccc(NC(=O)CCN2C(=O)C3CCCCC3C2=O)c1 (stereo not drawn),1,33*,0,5,0,12
C[C@H]1CN([C@@H](C)CO)C(=O)c2cc(NC(=O)C3CC3)ccc2O[C@H]1CN(C)C(=O)Nc1cccc2ccccc12,8,-8,-1,3,0,5
C[C@@H]1CN([C@H](C)CO)C(=O)c2c(c3ccccc3n2C)-c2ccccc2CO[C@@H]1CN(C)Cc1cccc2c1OCCCO2,.,2,0,28*,3,-12
CC(C)NC(=O)Nc1cccc2c1O[C@H](CN(C)C)[C@H](C)CN([C@H](C)CO)C2=O,100*,.,0,.,7,7
Cc1c(NS(=O)(=O)c2cc(C(=O)Nc3ccc(F)cc3Cl)ccc2Cl)c(=O)n(-c2ccccc2)n1C,-1,6,0,-6,-1,0
C[C@@H]1CCCCO[C@@H](CN(C)C)[C@H](C)CN([C@@H](C)CO)C(=O)c2cc(NS(C)(=O)=O)ccc2O1,-5,-1,0,1,-1,-3
Cc1ccccc1Nc1nc(N)nc(COC(=O)c2cccc(S(=O)(=O)N(C)C)c2)n1,2,0,0,-1,4,-5
SMILES,Cneo AK release,FN deposit inh,Xi reactivation,DENV2 CPE rescue,CFTR F508del cor,PGC1a acetyl inh
CCN(C(=O)COC(=O)c1cc2c(s1)CCCC2)c1c(N)n(Cc2ccccc2)c(=O)[nH]c1=O,-1,-3,-1,?,15*,.
O=C(c1cccc(F)c1)N1CC2(C1)[C@H](c1ccccc1)[C@@H](CO)N2C(=O)C1CC1,.,-4,0,19,5,8
O=C(C[C@@H]1CC[C@@H]2[C@H](COC[C@H](O)CN2Cc2cccc(C(F)(F)F)c2)O1)NCc1ccc(Cl)cc1,83*,-8,0,-3,4,1
CC(C)N=C(N)N=C(N)Nc1ccc(Cl)cc1,2,-1,0,7,-2,-37
CNc1cc(-c2ccc(OC)c(OC)c2)ncn1,-2,1,0,1,-2,.
CCC(=O)Nc1ccc2c(c1)C(=O)N(C)C[C@H](OC)[C@@H](C)CN(Cc1cccc(F)c1)[C@@H](C)CO2,-4,4,0,-10,3,-5
CO[C@H]1CN(C)C(=O)c2ccc(NS(=O)(=O)c3cccc(F)c3)cc2OC[C@H](C)N(C(=O)Cc2cccnc2)C[C@H]1C,0,3,0,23*,0,4
C[C@H]1CCCCO[C@H](CN(C)Cc2ccc(Cl)c(Cl)c2)[C@@H](C)CN([C@@H](C)CO)C(=O)c2cc(NS(=O)(=O)c3ccc(F)cc3)ccc2O1,.,3,0,22*,5,1
C[C@H]1CCCCO[C@@H](CN(C)C(=O)Nc2ccccc2)[C@@H](C)CN([C@@H](C)CO)C(=O)c2cc(NC(=O)Nc3ccc(C(F)(F)F)cc3)ccc2O1,.,.,0,36*,5,-2
C[C@@H]1CN([C@H](C)CO)C(=O)Cc2cc(NC(=O)CCCCCC(=O)Nc3ccccc3N)ccc2O[C@@H]1CN(C)Cc1ccc2c(c1)OCO2,0,.,-1,10,0,4
O=C(c1ccc(F)cc1)N1CCCCN2[C@H](CO)[C@@H](c3ccc(C#CC4(O)CCCC4)cc3)[C@H]2C1,0,.,0,0,-1,7
